Assay [1] deals with L1210. Put plainly: T/C in % was determined against L1210 murine leukemia cells at a dose of 50 x3 mg/kg.
Assay [2] has as its system L1210. Put plainly: T/C in % was determined against L1210 murine leukemia cells at a dose of 12.5 x3 mg/kg. The assay is classed as functional, Mus musculus.
The subject of assay [3] is L1210. In words: T/C in % was determined against L1210 murine leukemia cells at a dose of 25 x3 mg/kg; 60 - day survivors =1/6. Format: functional, Mus musculus.
Assay [4] deals with L1210. Put plainly: Compound was tested for the concentration required to inhibit L1210 murine leukemia cell growth by 50% of control. Particulars: Mus musculus, read-out: ID50 (the source's name). Format: functional. Put shortly:
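L1210 cells grown in suspension in McCoy's 5A with 10% horse serum, glutamine, penicillin and streptomycin at 37 °C in 10% CO2. Drug was added from DMSO to 5 × 10^4 cells/mL at final 0.01, 0.1 and 10 μg/mL. After 72 h continuous exposure, cells were counted on a Coulter counter.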

Assay [5] has as its system P388 leukemia (mouse). Put plainly: T/C in % was determined against P388 murine leukemia cells at a dose of 50 x2 mg/kg; 60 - day survivors =0/6.
Assay [6] concerns L1210. Put plainly: T/C in % was determined against L1210 murine leukemia cells at a dose of 50 x3 mg/kg; 60 - day survivors =0/6. The assay is classed as functional, Mus musculus.
In assay [7] the test system is P388 leukemia (mouse). Put plainly: T/C in % was determined against P388 murine leukemia cells at a dose of 25 x2 mg/kg; 60 - day survivors =0/6.
For assay [8], the system named is P388 leukemia (mouse). Put plainly: T/C in % was determined against P388 murine leukemia cells at a dose of 100 x1 mg/kg; Toxic.
For assay [9], the system named is L1210. In words: T/C in % was determined against L1210 murine leukemia cells at a dose of 25 x3 mg/kg; 60 - day survivors =0/6. The assay is classed as functional, Mus musculus.
For assay [10], the system named is L1210. Put plainly: T/C in % was determined against L1210 murine leukemia cells at a dose of 4 x3 mg/kg 60 - day survivors =3/6. The assay is classed as functional, Mus musculus.
Assay [11] deals with L1210. Put plainly: T/C in % was determined against L1210 murine leukemia cells at a dose of 8 x3 mg/kg; 60 - day survivors =1/6. Format: functional, Mus musculus.
In assay [12] the test system is L1210. Put plainly: T/C in % was determined against L1210 murine leukemia cells at a dose of 12.5 x2 mg/kg; 60 - day survivors =1/6. Format: functional, Mus musculus.
Assay [13] has as its system L1210. In words: T/C in % was determined against L1210 murine leukemia cells at a dose of 12.5x2 mg/kg; 60 - day survivors =0/6. The assay is classed as functional, Mus musculus.
Assay [14] concerns L1210. Put plainly: T/C in % was determined against L1210 murine leukemia cells at a dose of 25x3 mg/kg; 60 - day survivors =3/6. Format: functional, Mus musculus.
Assay [15] deals with L1210. In words: T/C in % was determined against L1210 murine leukemia cells at a dose of 6.25 x3 mg/kg; 60 - day survivors =1/6. Format: functional, Mus musculus.

Converted amounts (≈) assume the structure as drawn.

For the molecule `O=C1c2ccccc2C(=O)c2c(NCCNCCO)ccc(NCCNCCO)c21` [AMETANTRONE], the T/C with L1210 [1] stood at 146%; in the assay with L1210 [2] it was 177%; in the assay with L1210 [3], 203%.

For `O=C1c2ccsc2C(=O)c2c(NCCBr)ccc(NCCBr)c21`, in the assay on L1210 [4], the IC50 was 5.2 µg/mL (≈ 11.3 µM).

In the case of `CN(C)CCNc1ccc(NCCN(C)C)c2c1C(=O)c1ccsc1C2=O`, the T/C in the assay with P388 leukemia (mouse) [5] is 128%; in the assay with L1210 [6], 109%; in the assay on P388 leukemia (mouse) [7], 108%; in the assay on P388 leukemia (mouse) [8] it was “Toxic”; in the assay on L1210 [9], 107%. For the same molecule, the IC50 in the assay with L1210 [4] was found to be 0.038 µg/mL (≈ 0.0983 µM).

Regarding `O=C1c2ccsc2C(=O)c2c(NCCO)ccc(NCCO)c21`, the IC50 with L1210 [4] was more than 10 µg/mL.

For `NCCNc1ccc(NCCN)c2c1C(=O)c1ccsc1C2=O`, the T/C with L1210 [10] is 325%; in the assay on L1210 [11], 400%; with L1210 [12], 386%. In addition, the IC50 in the assay on L1210 [4] amounted to 0.026 µg/mL (≈ 0.0787 µM).

In the case of `O=C1c2ccsc2C(=O)c2c(NCCN3CC3)ccc(NCCN3CC3)c21`, the T/C was found to be 114% with P388 leukemia (mouse) [5], 112% with P388 leukemia (mouse) [7] and 104% with L1210 [13]. In the assay with L1210 [4], the IC50 turned out to be 0.0035 µg/mL (≈ 0.00915 µM).

Take `O=C1c2ccsc2C(=O)c2c(NCCNCCO)ccc(NCCNCCO)c21`: the T/C is recorded as 333% in the assay with L1210 [14] and 403% in the assay on L1210 [15]. In addition, the IC50 in the assay on L1210 [4] turned out to be 0.064 µg/mL (≈ 0.153 µM).

(Values after ChEMBL document CHEMBL1125056, “Heterosubstituted anthracene-9,10-dione analogues. The synthesis and antitumor evaluation of 5,8-bis[(aminoalkyl)amino]naphtho[2,3-b] thiophene-4,9-diones” (1990).)
